Laboratory results as given in PMC3032767 (Journal of cellular physiology, 2008).
Like-named read-outs stand apart in the source and are kept apart here.

Columns and labels:
[1] = Ocular distribution of 14C-TG100801; format: in vivo, Dutch-Belted rabbit; conditions: rabbit, 30 min after single 40 µL topical 1% TG100801 containing 14C-TG100801, left eye; liquid scintillation counter
In short: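 A single male Dutch-Belted rabbit (2.1 kg) received 25 µCi of 14C label in the dose. The label sits on a position kept after prodrug conversion, so counts cover prodrug plus active drug. About 30 mL blood was taken 30 min post-instillation. Blood and plasma were counted directly by liquid scintillation.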

[2] = Pharmacokinetics after topical dosing in mice; format: in vivo, C57BL/6 mice; conditions: for Plasma concentration (below level of detection): mouse, topical 1% TG100801, all time points, analyte = labelled compound
[3] = test system: retinal edema after retinal vein thrombosis; test: Rat model of retinal vein occlusion, retinal thickness by OCT; format: in vivo, Long Evans rats; conditions: topical 1% TG100801
In short: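 The same Rose Bengal/laser vein-occlusion protocol and 5-dose topical schedule were used, with 1% test prodrug or vehicle; naive eyes served as comparators. Under ketamine/xylazine, vertical OCT scans covered 5 mm from the optic disc edge. Thickness was calculated at 6 evenly spaced points, and retinal area was derived. Assessment was blinded, n=17–21.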

[4] = Ocular safety assessment in rabbits; format: in vivo, Dutch Belted rabbits; conditions: rabbit, 1% topical four times per day for 28 days
In short: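 Dutch Belted rabbits (1.7–2.2 kg) had baseline gross and slit lamp exams. Each eye then received 40 µL of 1% test prodrug or vehicle topically four times daily for 28 days. Gross exams were done daily and slit lamp exams weekly. On Day 29, final exams and ERGs were done, then eyes were taken for histopathology.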

[5] = Oral and intravenous administration, systemic exposure; format: in vivo; conditions: data not shown; for Oral bioavailability: oral administration
kinase = test: Anti-kinase activity of the prodrug; format: biochemical; conditions: data not shown
[6] = test system: laser-induced choroidal neovascularization (CNV); test: Mouse model of laser-induced CNV; format: in vivo, C57BL/6 mice; conditions: 14 days
[7] = test system: retinal edema after retinal vein thrombosis; format: in vivo, Long Evans rats
In short: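 Long Evans rats (250–275 g) got i.v. Rose Bengal (20 mg/kg), then laser thrombosis of one vein in the right eye. Both eyes received 10 µL test prodrug (0.3–1%) or vehicle, 5 doses over 3 days. Edema Index = (right AUC − left AUC)/left AUC. Scoring was blinded, n=9–11.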

[8] = Body weight and tolerability in the mouse CNV study; format: in vivo; conditions: 14 days
[9] = test system: retinal and choroidal neovascularization; conditions: topical administration to the eye; ref Takahashi et al., 2003; cited from earlier work
[10] = test system: subfoveal choroidal neovascularization (CNV) due to AMD; conditions: intraocular injections every 6 weeks; ref Gragoudas et al., 2004; cited from earlier work
Src = Src (Homo sapiens, UniProt P12931); test: Kinase inhibition assay; format: biochemical
[11] = Ocular tissue levels after i.p. dosing in mice; format: in vivo, C57BL/6 mice; conditions: C57BL/6, mouse, ip, 5 mg/kg
In short: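 C57BL/6 mice (15–20 g) got 5 mg/kg test compound i.p. twice daily for 4 days, then a single dose on Day 5. Eyes were taken 5 hr later, dissected into retina and sclera/choroid eye cups, and pooled (N=2–4). Tissue was homogenized in RIPA, extracted with acetonitrile containing internal standards and quantified by LC/MS/MS against standards made in naive tissue.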

Lck = Lck (Homo sapiens, UniProt P06239); test: Kinase inhibition assay; format: biochemical
[12] = test system: VEGF-induced phosphorylation of extracellular signal-regulated kinase (ERK); test: Western blot of VEGF-induced signaling in microvascular EC; format: cell-based, human; conditions: 1 µM for 1 hr, then rhVEGF 50 ng/ml 10 min
In short: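 Endothelial cells were held overnight in serum- and growth factor-free medium before test compound exposure. After 10 min rhVEGF, cells were lysed and blotted for phosphorylated Erk1/2, with total STAT3 as loading control. Comparison groups were no-VEGF and VEGF-only cultures.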

Fyn = Fyn (Homo sapiens, UniProt P06241); test: Kinase inhibition assay; format: biochemical
In short: (§1)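 Kinase activity was measured by commercial services. IC50 is the mean of 3 independent experiments.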

Yes = Yes (Homo sapiens, UniProt P07947); test: Kinase inhibition assay; format: biochemical
In short: as §1

Fgr = Fgr (Homo sapiens, UniProt P09769); test: Kinase inhibition assay; format: biochemical
In short: as §1

Lyn = Lyn (Homo sapiens, UniProt P07948); test: Kinase inhibition assay; format: biochemical
In short: as §1

VEGFR1 = VEGFR1 (Homo sapiens, UniProt P17948); test: Kinase inhibition assay; format: biochemical
In short: as §1

VEGFR2 = VEGFR2 (Homo sapiens, UniProt P35968); test: Kinase inhibition assay; format: biochemical
In short: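 Kinase inhibition was run by commercial services, with the test compound supplied as a DMSO stock. IC50 is the mean from 3 independent experiments.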

FGFR1 = FGFR1 (Homo sapiens, UniProt P11362); test: Kinase inhibition assay; format: biochemical
In short: as §1

PDGFRβ = PDGFRβ (Homo sapiens, UniProt P09619); test: Kinase inhibition assay; format: biochemical
In short: as §1

FGFR2 = FGFR2 (Homo sapiens, UniProt P21802); test: Kinase inhibition assay; format: biochemical
In short: as §1

[13] = test system: human retinal microvascular EC; test: Endothelial cell proliferation assay; format: cell-based; conditions: 48 hr; 10% FBS, 50 ng/mL rhVEGF; mean ± SEM, N= 3
In short: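 Human retinal microvascular EC were grown 48 hr with test compound (2 nM–5 µM) or DMSO vehicle in medium containing 10% FBS, 50 µg/mL heparin and 50 ng/mL rhVEGF. Cell number was read by XTT assay.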

Hck = Hck (Homo sapiens, UniProt P08631); test: Kinase inhibition assay; format: biochemical
In short: as §1

Fgr, sequence (P09769 whole entry, species assumed): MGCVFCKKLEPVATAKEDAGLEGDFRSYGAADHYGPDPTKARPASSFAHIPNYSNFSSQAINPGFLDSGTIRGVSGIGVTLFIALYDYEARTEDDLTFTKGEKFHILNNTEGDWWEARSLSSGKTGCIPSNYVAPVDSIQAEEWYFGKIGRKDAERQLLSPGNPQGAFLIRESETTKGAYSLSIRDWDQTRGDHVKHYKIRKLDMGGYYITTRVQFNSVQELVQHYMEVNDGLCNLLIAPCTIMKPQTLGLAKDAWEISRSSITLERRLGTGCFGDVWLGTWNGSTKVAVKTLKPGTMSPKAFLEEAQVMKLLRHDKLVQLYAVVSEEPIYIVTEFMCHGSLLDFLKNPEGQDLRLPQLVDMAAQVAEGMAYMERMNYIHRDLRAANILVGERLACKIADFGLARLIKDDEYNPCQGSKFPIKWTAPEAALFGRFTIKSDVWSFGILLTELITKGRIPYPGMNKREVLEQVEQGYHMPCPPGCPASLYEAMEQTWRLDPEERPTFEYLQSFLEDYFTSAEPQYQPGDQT
Fyn, sequence (P06241 whole entry, species assumed): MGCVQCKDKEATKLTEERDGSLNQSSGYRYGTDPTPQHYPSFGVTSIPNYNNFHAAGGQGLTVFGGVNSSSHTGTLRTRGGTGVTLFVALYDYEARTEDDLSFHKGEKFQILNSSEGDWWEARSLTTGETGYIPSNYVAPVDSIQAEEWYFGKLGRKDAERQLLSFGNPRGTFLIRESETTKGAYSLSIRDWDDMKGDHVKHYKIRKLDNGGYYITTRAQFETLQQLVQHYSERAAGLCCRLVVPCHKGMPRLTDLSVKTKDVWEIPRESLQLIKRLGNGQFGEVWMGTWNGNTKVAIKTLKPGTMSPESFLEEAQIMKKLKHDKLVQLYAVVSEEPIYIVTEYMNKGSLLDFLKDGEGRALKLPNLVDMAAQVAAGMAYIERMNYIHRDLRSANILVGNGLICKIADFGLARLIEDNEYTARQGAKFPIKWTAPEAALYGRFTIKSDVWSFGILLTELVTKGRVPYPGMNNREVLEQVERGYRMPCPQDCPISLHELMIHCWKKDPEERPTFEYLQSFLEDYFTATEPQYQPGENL
FGFR2, sequence (P21802 22-821, species assumed): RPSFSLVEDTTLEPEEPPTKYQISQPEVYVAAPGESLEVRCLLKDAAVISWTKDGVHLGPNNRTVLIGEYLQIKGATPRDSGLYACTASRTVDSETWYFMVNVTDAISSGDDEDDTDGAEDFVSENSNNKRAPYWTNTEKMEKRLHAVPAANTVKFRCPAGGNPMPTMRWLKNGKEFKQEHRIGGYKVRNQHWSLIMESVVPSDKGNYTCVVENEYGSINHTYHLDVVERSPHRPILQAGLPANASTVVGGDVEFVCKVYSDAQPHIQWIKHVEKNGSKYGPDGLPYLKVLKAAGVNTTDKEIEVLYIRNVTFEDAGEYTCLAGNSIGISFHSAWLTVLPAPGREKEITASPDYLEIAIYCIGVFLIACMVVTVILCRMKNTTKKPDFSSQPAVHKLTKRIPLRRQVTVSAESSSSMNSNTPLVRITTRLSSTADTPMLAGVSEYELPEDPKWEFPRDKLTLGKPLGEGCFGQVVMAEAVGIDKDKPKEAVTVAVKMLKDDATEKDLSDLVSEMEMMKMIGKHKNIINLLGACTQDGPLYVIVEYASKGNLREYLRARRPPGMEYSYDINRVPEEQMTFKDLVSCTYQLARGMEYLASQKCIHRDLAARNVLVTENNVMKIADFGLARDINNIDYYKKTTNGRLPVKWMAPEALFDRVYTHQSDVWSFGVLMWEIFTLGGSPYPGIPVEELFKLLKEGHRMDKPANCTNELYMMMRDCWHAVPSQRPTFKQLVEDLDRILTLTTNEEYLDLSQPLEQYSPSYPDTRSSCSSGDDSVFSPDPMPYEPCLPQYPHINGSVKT
Src, sequence (P12931 whole entry, species assumed): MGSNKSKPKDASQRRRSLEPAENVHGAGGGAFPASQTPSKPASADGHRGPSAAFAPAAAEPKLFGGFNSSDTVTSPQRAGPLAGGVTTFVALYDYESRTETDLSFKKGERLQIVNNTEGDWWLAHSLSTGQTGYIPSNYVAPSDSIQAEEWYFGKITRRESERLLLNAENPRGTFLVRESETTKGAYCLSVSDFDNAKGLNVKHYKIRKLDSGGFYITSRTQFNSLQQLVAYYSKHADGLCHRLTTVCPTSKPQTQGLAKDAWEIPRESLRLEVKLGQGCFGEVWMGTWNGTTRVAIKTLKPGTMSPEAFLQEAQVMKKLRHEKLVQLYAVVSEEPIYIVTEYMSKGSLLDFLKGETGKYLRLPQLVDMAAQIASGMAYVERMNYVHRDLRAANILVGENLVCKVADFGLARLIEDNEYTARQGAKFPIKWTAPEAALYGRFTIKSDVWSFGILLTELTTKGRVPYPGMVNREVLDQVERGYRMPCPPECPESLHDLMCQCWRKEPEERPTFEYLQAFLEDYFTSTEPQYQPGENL
Yes, sequence (P07947 whole entry, species assumed): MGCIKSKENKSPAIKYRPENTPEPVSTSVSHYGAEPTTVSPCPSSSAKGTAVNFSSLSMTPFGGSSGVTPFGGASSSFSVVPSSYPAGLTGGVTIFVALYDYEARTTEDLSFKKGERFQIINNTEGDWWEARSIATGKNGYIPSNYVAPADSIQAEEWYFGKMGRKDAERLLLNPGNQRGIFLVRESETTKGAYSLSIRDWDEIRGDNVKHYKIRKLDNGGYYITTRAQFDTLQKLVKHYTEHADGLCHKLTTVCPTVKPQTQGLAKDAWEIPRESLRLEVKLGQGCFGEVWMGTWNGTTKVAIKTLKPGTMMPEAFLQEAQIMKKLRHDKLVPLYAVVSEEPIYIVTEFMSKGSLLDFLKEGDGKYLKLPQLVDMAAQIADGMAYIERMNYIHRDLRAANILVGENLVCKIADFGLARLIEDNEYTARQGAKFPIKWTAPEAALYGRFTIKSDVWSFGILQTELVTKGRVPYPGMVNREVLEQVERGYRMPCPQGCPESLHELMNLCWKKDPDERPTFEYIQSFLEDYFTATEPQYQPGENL
Lck, sequence (P06239 whole entry, species assumed): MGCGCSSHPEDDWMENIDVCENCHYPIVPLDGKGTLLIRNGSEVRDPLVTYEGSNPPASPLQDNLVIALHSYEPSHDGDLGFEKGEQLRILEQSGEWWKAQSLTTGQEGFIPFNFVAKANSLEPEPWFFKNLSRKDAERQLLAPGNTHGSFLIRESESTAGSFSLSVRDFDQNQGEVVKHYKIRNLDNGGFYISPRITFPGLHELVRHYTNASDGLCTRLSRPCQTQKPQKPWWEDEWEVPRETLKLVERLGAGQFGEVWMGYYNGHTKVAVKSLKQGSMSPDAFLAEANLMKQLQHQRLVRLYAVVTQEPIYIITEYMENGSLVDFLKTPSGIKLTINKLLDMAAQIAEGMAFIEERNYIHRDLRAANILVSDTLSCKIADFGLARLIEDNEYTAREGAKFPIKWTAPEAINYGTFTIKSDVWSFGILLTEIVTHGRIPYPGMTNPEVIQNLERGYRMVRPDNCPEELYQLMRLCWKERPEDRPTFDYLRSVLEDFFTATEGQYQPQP
Hck, sequence (P08631 whole entry, species assumed): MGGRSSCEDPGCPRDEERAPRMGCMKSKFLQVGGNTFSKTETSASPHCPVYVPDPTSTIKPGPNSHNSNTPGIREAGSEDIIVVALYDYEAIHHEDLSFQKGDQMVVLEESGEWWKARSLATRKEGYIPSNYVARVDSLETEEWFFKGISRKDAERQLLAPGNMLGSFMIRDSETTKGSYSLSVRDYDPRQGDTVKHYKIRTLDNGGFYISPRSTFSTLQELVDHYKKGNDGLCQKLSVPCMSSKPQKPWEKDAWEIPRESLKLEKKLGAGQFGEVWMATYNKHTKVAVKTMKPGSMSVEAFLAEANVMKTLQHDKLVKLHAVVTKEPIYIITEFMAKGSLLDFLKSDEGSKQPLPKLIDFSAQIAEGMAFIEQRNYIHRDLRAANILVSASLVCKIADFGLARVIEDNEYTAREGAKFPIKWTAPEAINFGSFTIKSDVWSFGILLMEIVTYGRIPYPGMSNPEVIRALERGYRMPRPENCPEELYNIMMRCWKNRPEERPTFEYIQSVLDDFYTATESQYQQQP
FGFR1, sequence (P11362 22-822, species assumed): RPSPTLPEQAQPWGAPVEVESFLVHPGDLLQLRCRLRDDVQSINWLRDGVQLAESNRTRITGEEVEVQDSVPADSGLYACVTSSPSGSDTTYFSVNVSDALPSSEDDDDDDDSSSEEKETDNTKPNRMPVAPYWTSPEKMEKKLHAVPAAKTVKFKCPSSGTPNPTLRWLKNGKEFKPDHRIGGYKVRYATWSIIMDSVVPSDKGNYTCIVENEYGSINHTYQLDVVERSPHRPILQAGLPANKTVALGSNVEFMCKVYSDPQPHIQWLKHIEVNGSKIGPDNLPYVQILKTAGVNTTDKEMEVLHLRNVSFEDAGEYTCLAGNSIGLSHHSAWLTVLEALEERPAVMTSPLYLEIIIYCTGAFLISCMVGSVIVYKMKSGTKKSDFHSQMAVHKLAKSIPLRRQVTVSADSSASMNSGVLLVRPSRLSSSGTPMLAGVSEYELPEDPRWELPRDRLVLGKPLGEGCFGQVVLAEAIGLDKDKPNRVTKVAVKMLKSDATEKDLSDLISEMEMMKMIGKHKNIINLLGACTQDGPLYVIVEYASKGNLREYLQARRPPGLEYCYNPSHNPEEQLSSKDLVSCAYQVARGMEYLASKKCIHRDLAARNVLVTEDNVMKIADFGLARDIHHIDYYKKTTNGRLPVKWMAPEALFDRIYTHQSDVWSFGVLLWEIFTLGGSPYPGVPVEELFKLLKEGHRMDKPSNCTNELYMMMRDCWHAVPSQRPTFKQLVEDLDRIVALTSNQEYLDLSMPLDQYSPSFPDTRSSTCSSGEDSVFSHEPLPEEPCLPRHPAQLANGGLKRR

Compound: Cc1cc(-c2cc(OC(=O)c3ccccc3)ccc2Cl)cc2nnc(Nc3ccc(OCCN4CCCC4)cc3)nc12 [TG100801, 4-chloro-3-(5-methyl-3-{[4-(2-pyrrolidin-1-ylethoxy)phenyl]amino}-1,2,4-benzotriazin-7-yl)phenyl benzoate]
- Radioactivity in plasma samples [1]: absence of detectable radioactivity
- Plasma concentration (below level of detection) [2]: < 2 nM
- Average retinal area in the region encompassed by the OCT scans ([3]; thrombosed eyes, naive 203 ± 2, vehicle 327 ± 23): 257 ± 13 µm^2
- Reduction of retinal thickness vs vehicle at points along 5 mm OCT scans ([3]; 5 out of 6 points, P< 0.05): 15–26%
- Reduction of average retinal area vs vehicle-treated group ([3]; P= 0.013): 21%
- Daily gross exams and weekly slit lamp exams [4]: did not detect ocular changes beyond baseline responses
- Electroretinograms (ERG) pre- and post-study [4]: no meaningful changes
- Ocular histopathology at study end [4]: normal ocular histology
- Ocular tolerability, overall judgement [4]: well-tolerated
- Body weight during the study ([4]; data not shown): did not lose weight
- Clearance after intravenous administration [5]: rapidly cleared
- Oral bioavailability [5]: oral administration does not result in detectable levels in the circulation
- Anti-kinase activity (kinase): does not display meaningful anti-kinase activity
- Reduction of CNV area relative to vehicle ([6]; topical 1% TG100801 twice a day, P= 0.036): 58%
- Reduction in edema (Edema Index, fluorescein leakage) vs vehicle ([7]; topical 0.3% TG100801, 5 applications over 3 days, P= 0.002): 47%
- Reduction in edema (Edema Index, fluorescein leakage) vs vehicle ([7]; topical 1% TG100801, 5 applications over 3 days, P = 0.039): 32%
- Ocular tolerability by slit lamp examination ([8]; mouse, topical 0.6% and 1% twice a day): well tolerated with no signs of irritation, inflammation, or other ocular toxicity

Compound: NC(=O)Cc1cccc(C(=O)c2ccccc2)c1N [nepafenac]
- Effect on retinal and choroidal neovascularization [9]: inhibits retinal and choroidal neovascularization

Compound: pegaptanib
- Severe vision loss over 1 year [10]: reduction in severe vision loss

Compound: Cc1cc(-c2cc(O)ccc2Cl)cc2nnc(Nc3ccc(OCCN4CCCC4)cc3)nc12 [TG100572, 4-chloro-3-(5-methyl-3-{[4-(2-pyrrolidin-1-ylethoxy)phenyl]amino}-1,2,4-benzotriazin-7-yl)phenol]
- IC50 (Src): 1 nM
- concentration at 5 h ([11]; choroid/sclera): 9000 nM
- concentration at 5 h ([11]; retina): 818 nM
- IC50 (Lck): 0.1 nM
- AUC(0-t) ([2]; C57BL/6, mouse, posterior eyecup (sclera/choroid/retina), topical or ocular, 1 %): 6.8 µM·h
- Tmax ([2]; C57BL/6, mouse, sclera/choroid, topical or ocular, 1 %): 1 h
- Plasma concentration (below level of detection) [2]: < 2 nM
- VEGF-induced phosphorylation of ERK [12]: blocked VEGF-induced phosphorylation of extracellular signal-regulated kinase (ERK)
- IC50 (Fyn): 0.5 nM
- IC50 (Yes): 0.2 nM
- Clearance after intravenous administration [5]: rapidly cleared
- Oral bioavailability [5]: oral administration does not result in detectable levels in the circulation
- Reduction of CNV area compared to vehicle ([6]; TG100572 5 mg/kg i.p. daily, P< 0.001): 40%
- IC50 (Fgr): 5 nM
- IC50 (Lyn): 0.4 nM
- IC50 (VEGFR1): 2 nM
- IC50 (VEGFR2): 7 nM
- Body weight loss over the study ([8]; TG100572 5 mg/kg i.p. daily, vehicle gained 1%, P= 0.006): 11%
- IC50 (FGFR1): 2 nM
- IC50 (PDGFRβ): 13 nM
- IC50 (FGFR2): 16 nM
- ED50, inhibition of vascular endothelial cell proliferation [13]: 610 ± 71 nM
- IC50 (Hck): 6 nM
